ChEMBL document CHEMBL1157743, “Mitotic arrest induced by a novel family of DNA topoisomerase II inhibitors” (J Med Chem, 2010)

What was measured:
SW1573 = experiment: Antiproliferative activity against human SW1573 cells after 48 hrs by SRB assay; assay type: functional; conditions: SW1573, 48 h
Summary of the method: (§1)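 Human solid tumor lines and three immortalized nontumor lines in culture, exposed to the test agent. Read-out is growth inhibition, reported as GI50 (μM).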

HBL-100 = experiment: Antiproliferative activity against human HBL100 cells after 48 hrs by SRB assay; assay type: functional; conditions: HBL-100, 48 h; summary of the method: as §1

Row | GI50 (SW1573) | SMILES | GI50 (HBL-100)
1 | > 100000 nM | C#CCO/C=C/C(=O)OC | > 100000 nM
2 | 2100 nM | COC(=O)C#CC(O/C=C/C(=O)OC)C1CCCCC1 (stereo not drawn) | 2500 nM
3 | 2200 nM | COC(=O)C#CC(C[C@@H](C)CCC=C(C)C)O/C=C/C(=O)OC (stereo partly drawn) | 3100 nM
4 | 380 nM | COC(=O)C#CC(CC(C)C)O/C=C/C(=O)OC (stereo not drawn) | 330 nM
5 | > 100000 nM | CC1CCC(C(C)C)C(OC(=O)C#CC(O/C=C/C(=O)OC2CC(C)CCC2C(C)C)C(C)C)C1 (stereo not drawn) | > 100000 nM
6 | > 100000 nM | COC(=O)/C=C/OC(C#CC(=O)O)C(C)(C)C (stereo not drawn) | > 100000 nM
7 | 1700 nM | COC(=O)C#CC(C)O/C=C/C(=O)OC (stereo not drawn) | 300 nM
8 | 4800 nM | CC(C)C(C#CC(=O)OC(C)(C)C)O/C=C/C(=O)OC(C)(C)C (stereo not drawn) | 3000 nM
9 | 3300 nM | CCCCCCC(C#CC(=O)OC)O/C=C/C(=O)OC (stereo not drawn) | 2500 nM
10 | 2800 nM | CCOC(=O)C#CC(O/C=C/C(=O)OCC)C(C)C (stereo not drawn) | 3000 nM
11 | 1200 nM | COC(=O)C#CC(O/C=C/C(=O)OC)C(C)c1ccccc1 (stereo not drawn) | 490 nM
12 | 910 nM | CCC(C)C(C#CC(=O)OC)O/C=C/C(=O)OC (stereo not drawn) | 340 nM
13 | 2000 nM | CCCCCCCCCCC(C#CC(=O)OC)O/C=C/C(=O)OC (stereo not drawn) | 2200 nM
14 | 1700 nM | CCCCCC(C#CC(=O)OC)O/C=C/C(=O)OC (stereo not drawn) | 1900 nM
